Reference: ChEMBL document CHEMBL2150875, “1-Aryl-4-nitro-1H-imidazoles, a new promising series for the treatment of human African trypanosomiasis” (Eur J Med Chem, 2011)
In brackets after ≈: the same amount, converted by molar mass. One block for each compound: values may come before it.

How the values were obtained:
[1] = system: Trypanosoma brucei rhodesiense; assay: Antiparasitic activity against Trypanosoma brucei rhodesiense STIB900 bloodstream forms assessed as reduction in cell viability after 70 hrs by alamar blue assay; assay type: functional, organism-based
L6 = assay: Cytotoxicity against in rat L6 cells assessed as reduction in cell viability after 70 hrs by alamar blue assay; assay type: cell-based; details: L6, 70 h
Outline: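 L-6 rat skeletal myoblasts seeded at 4×10^4/mL. 37 °C, 5% CO2, 70 h, then resazurin viability read by fluorescence after 2–4 h. IC50 from sigmoidal inhibition curves.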

Lymphocyte [2] = assay: Genotoxicity in human lymphocytes assessed as micronucleated binucleate cells level at […] incubated for 20 hrs measured post 28 hrs recovery in absence of rat liver S9 fraction (reference value: 0.3%); assay type: toxicity, cell-based
Lymphocyte [3] = assay: Genotoxicity in human lymphocytes assessed as micronucleated binucleate cells level at 5 ug/mL incubated for 20 hrs measured post 28 hrs recovery in absence of rat liver S9 fraction (reference value: 0.4%); assay type: toxicity, cell-based
Outline: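 Cultures were PHA-stimulated pooled female donor whole-blood lymphocytes, grown 48 h at 37 °C before treatment, with cytochalasin-B 6 µg/mL added at treatment. Without S9, exposure was 20 h with 28 h recovery. With rat S9, exposure was 3 h with 45 h recovery. Micronucleated binucleate cells were scored at 1000 per replicate on Giemsa-stained slides.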

[4] = Redox potential of the compound assessed as one electron redox potential by pulse radiolysis method; assay type: physicochemical
Lymphocyte [5] = assay: Genotoxicity in human lymphocytes assessed as micronucleated binucleate cells level at 0.03 ug/mL incubated for 24 hrs measured under no recovery condition in absence of rat liver S9 fraction (reference value: 0.50%); assay type: toxicity, cell-based
[6] = Trypanosoma brucei, STIB900, 70 h, read-out: IC50

IC50 [1]: Not Active
SMILES: O=[N+]([O-])c1cn(-c2ccccc2Cl)cn1

IC50 [1]: Not Active
SMILES: O=[N+]([O-])c1cn(-c2ccccc2Br)cn1

IC50 [1]: Not Active
SMILES: O=[N+]([O-])c1cn(-c2ccc(F)cc2F)cn1

IC50 [1]: Not Active
SMILES: O=[N+]([O-])c1cn(-c2c(F)cccc2F)cn1

IC50 [1]: Not Active
SMILES: O=[N+]([O-])c1cn(-c2ccc(Cl)cc2Cl)cn1

IC50 [1]: Not Active
SMILES: O=[N+]([O-])c1cn(-c2cc(Cl)ccc2Cl)cn1

IC50 [1]: Not Active
SMILES: Cc1ccc(-n2cnc([N+](=O)[O-])c2)c(Br)c1

IC50 [1]: Not Active
SMILES: Cc1ccc(-n2cnc([N+](=O)[O-])c2)c(C)c1

IC50 [1]: Not Active
SMILES: COc1ccc(-n2cnc([N+](=O)[O-])c2)c(OC)c1

IC50 [1]: Not Active
SMILES: COc1ccc(-n2cnc([N+](=O)[O-])c2)cc1OC

IC50 [1, 6]: 940 nM
SMILES: O=[N+]([O-])c1cn(-c2ccc3c(c2)OCO3)cn1
IC50 (L6): > 90 µg/mL

SMILES: O=[N+]([O-])c1cc[n+]([O-])c2ccccc12 [4-NITROQUINOLINE-1-OXIDE]
Activity (Lymphocyte [2]): 4.8% | Activity (Lymphocyte [3]): 3.5%

IC50 [1, 6]: 3800 nM
SMILES: NCCCC(N)(C(=O)O)C(F)F (configuration not stated) [EFLORNITHINE]
IC50 (L6): 12 µg/mL (≈ 65.9 µM)

IC50 [1, 6]: 2570 nM | Activity [4]: -511 mV
SMILES: CSc1ccc(OCc2ncc([N+](=O)[O-])n2C)cc1 [FEXINIDAZOLE]
IC50 (L6): > 90 µg/mL

SMILES: Nc1nc(N)nc(Nc2ccc([As]3SCC(CO)S3)cc2)n1 (configuration not stated) [MELARSOPROL]
IC50 (L6): 1.3 µg/mL

Activity [4]: -516 mV
SMILES: Cc1ncc([N+](=O)[O-])n1CCO [METRONIDAZOLE]

SMILES: CC[C@]1(O)C[C@@H]2CN(CCc3c([nH]c4ccccc34)[C@@](C(=O)OC)(c3cc4c(cc3OC)N(C)[C@H]3[C@@](O)(C(=O)OC)[C@H](OC(C)=O)[C@]5(CC)C=CCN6CC[C@]43[C@@H]65)C2)C1 [VINBLASTINE]
Activity (Lymphocyte [5]): 6.06%
